Laboratory results taken from ChEMBL document CHEMBL1148731, “An integrated computational approach to the phenomenon of potent and selective inhibition of aurora kinases B and C by a series of 7-substituted indirubins” (J Med Chem, 2007).
pIC50: −log10 of the molar value.

How the values were obtained:
Aurora kinase A = target: T1, Aurora kinase A (Homo sapiens, UniProt O14965); test: Inhibition of human recombinant aurora A kinase
T1 sequence (O14965 whole entry): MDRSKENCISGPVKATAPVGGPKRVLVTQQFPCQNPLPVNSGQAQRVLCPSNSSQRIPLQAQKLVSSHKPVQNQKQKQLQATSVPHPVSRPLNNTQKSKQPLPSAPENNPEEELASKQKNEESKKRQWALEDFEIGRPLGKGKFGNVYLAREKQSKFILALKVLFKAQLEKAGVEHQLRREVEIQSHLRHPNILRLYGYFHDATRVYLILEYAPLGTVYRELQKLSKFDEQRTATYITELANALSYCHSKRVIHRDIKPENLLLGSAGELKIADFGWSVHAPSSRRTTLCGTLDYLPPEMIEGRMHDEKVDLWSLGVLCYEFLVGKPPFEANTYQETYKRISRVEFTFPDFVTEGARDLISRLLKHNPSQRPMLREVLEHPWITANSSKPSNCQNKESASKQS

Aurora kinase B = Aurora kinase B (Homo sapiens, UniProt Q96GD4); test: Inhibition of human recombinant aurora B kinase
Aurora kinase B, sequence (Q96GD4 whole entry): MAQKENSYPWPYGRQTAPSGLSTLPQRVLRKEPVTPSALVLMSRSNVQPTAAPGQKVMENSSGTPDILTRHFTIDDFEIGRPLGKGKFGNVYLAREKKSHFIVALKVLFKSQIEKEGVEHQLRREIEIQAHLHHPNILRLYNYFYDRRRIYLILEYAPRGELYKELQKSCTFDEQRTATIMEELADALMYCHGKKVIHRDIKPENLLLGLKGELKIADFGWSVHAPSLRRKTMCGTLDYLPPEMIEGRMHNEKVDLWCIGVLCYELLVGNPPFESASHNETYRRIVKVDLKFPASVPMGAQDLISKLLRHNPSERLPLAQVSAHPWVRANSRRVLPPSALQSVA
Summary of the method: (§1)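 Recombinant human Aurora kinase (A, B or C); myelin basic protein substrate (1 mg/mL) with 15 µM [γ-33P]ATP in buffer C (25 mM Mops pH 7.2, 60 mM β-glycerophosphate, 15 mM p-nitrophenylphosphate, 5 mM EGTA, 15 mM MgCl2, 1 mM DTT, 1 mM vanadate, 1 mM phenylphosphate), 30 min at 30 °C. Stopped by spotting on P81 paper, washed in 1% phosphoric acid, scintillation counted. IC50 from dose-response curves over various concentrations.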

Aurora kinase C = target: T2, Aurora kinase C (Homo sapiens, UniProt Q9UQB9); test: Inhibition of human recombinant aurora C kinase; summary of the method: as §1
T2 sequence (Q9UQB9 whole entry): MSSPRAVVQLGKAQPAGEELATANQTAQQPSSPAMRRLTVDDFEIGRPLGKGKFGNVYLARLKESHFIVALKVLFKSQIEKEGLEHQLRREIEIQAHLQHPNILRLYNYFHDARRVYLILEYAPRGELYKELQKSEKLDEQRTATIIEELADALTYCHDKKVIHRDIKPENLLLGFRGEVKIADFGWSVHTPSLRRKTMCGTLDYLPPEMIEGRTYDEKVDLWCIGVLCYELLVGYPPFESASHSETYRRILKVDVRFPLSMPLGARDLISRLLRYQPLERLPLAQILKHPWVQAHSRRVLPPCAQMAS

pIC50 (Aurora kinase A) | pIC50 (Aurora kinase B) | pIC50 (Aurora kinase C) | SMILES
5.64 | 5.68 | 6.15 | CC(=O)O/N=C1\C(c2c(O)[nH]c3ccccc23)=Nc2ccccc21
5.37 | 5.52 | 6.40 | CO/N=C1\C(c2c(O)[nH]c3ccccc23)=Nc2ccccc21
5.70 | 5.15 | 6.00 | O=Nc1c(-c2c(O)[nH]c3c(F)cccc23)[nH]c2ccccc12
< 4.00 | < 4.00 | 4.55 | CC(=O)O/N=C1\C(=C2\C(=O)Nc3c(I)cccc32)Nc2ccccc21
< 4.00 | < 4.00 | < 4.00 | CO/N=C1\C(=C2\C(=O)Nc3c(F)cccc32)Nc2ccccc21
– | 6.05 | 6.70 | O=C1Nc2cc(Br)ccc2/C1=C1/Nc2ccccc2/C1=N\O [6BIO]

Further lines, the molecule ahead of its results:

SMILES | pIC50 (Aurora kinase A) | pIC50 (Aurora kinase B) | pIC50 (Aurora kinase C)
O=Nc1c(-c2c(O)[nH]c3c(I)cccc23)[nH]c2ccccc12 | < 4.00 | 5.00 | 6.22
O=C1C(c2c(O)[nH]c3c(F)cccc23)=Nc2ccccc21 | < 4.00 | < 4.00 | < 4.00
O=Nc1c(-c2c(O)[nH]c3c(Cl)cccc23)[nH]c2ccccc12 | < 4.00 | 5.10 | 6.05
O=C1C(c2c(O)[nH]c3c(Br)cccc23)=Nc2ccccc21 | < 4.00 | < 4.00 | < 4.00
CO/N=C1\C(=C2\C(=O)Nc3c(Br)cccc32)Nc2ccccc21 | < 4.00 | < 4.00 | < 4.00
CO/N=C1\C(=C2\C(=O)Nc3c(Cl)cccc32)Nc2ccccc21 | < 4.00 | < 4.00 | < 4.00
CC(=O)O/N=C1\C(=C2\C(=O)Nc3c(F)cccc32)Nc2ccccc21 | 4.70 | 5.10 | 6.00
CO/N=C1\C(=C2\C(=O)Nc3c(I)cccc32)Nc2ccccc21 | < 4.00 | < 4.00 | < 4.00
O=Nc1c(-c2c(O)[nH]c3c(Br)cccc23)[nH]c2ccccc12 | – | 5.34 | 6.15
O=C1C(c2c(O)[nH]c3c(Cl)cccc23)=Nc2ccccc21 | < 4.00 | < 4.00 | < 4.00
O=C1C(c2c(O)[nH]c3c(I)cccc23)=Nc2ccccc21 | < 4.00 | < 4.00 | < 4.00
CC(=O)O/N=C1\C(=C2\C(=O)Nc3c(Br)cccc32)Nc2ccccc21 | < 4.00 | 4.70 | 5.35
CC(=O)O/N=C1\C(=C2\C(=O)Nc3c(Cl)cccc32)Nc2ccccc21 | < 4.00 | < 4.00 | < 4.00
O=Nc1c(-c2c(O)[nH]c3ccccc23)[nH]c2ccccc12 [INDIRUBIN-3-MONOXIME] | 5.40 | 5.64 | 6.52
